This is an account of results in publication PMC4885108 (Journal of medicinal chemistry, 2016).

The nature of one data set: Fast PK studies. The class given is in vivo. Particulars: mouse, plasma, iv. The procedure, abridged: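 Female ICR mice (n = 2 per time point) got one tail-vein iv injection of 5, 10 or 20 mg/kg in 25% DMSO/65% propylene glycol/10% water. Plasma was precipitated with acetonitrile containing internal standard, then run by UPLC-UV or MRM against 0–50 μg/mL calibration curves. AUC and CL came from noncompartmental analysis.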

For data set [1], the system named is red blood cells. Particulars: at 64 μg/mL; ref 22 (Bouley et al.); cited from earlier work.
The next data set concerns B. cereus ATCC 13061. The following applies: ref 22 (Bouley et al.); cited from earlier work.
Data set [2] concerns B. licheniformis ATCC 12759. The following applies: ref 22 (Bouley et al.); cited from earlier work.
The next data set relates to S. pyogenes ATCC 49399. Particulars: ref 22 (Bouley et al.); cited from earlier work.
A further data set concerns MRSA NRS70. Kind of data set: Mouse neutropenic thigh infection model. The class given is in vivo. The following applies: thighs harvested at 24 h.
A further data set relates to E. faecalis ATCC 29212. Particulars: quality control strain; ref 22 (Bouley et al.); cited from earlier work.
Data set [3] is described as follows: Compound levels in plasma and uninfected thighs in the neutropenic thigh model. The format is in vivo, mouse. Particulars: for levels in plasma / levels in the thighs (uninfected): 24 h after infection (7 h after the last dose).
The next data set relates to S. oralis ATCC 9811. Particulars: ref 22 (Bouley et al.); cited from earlier work.
In the next data set the test system is E. faecalis 99. Particulars: vancomycin-resistant clinical isolate; ref 22 (Bouley et al.); cited from earlier work.
Another data set has as its system S. aureus. Kind of data set: MBC determination, three strains of S. aureus together. The class given is cell-based.
The subject of data set [4] is red blood cells. Kind of data set: Hemolysis assay. The following applies: at 64 μg/mL, Triton-X as positive control. The format is cell-based, human.
A further data set can be described thus: Full PK study. The class given is in vivo, mouse. The following applies: 10 mg/kg.
A further data set relates to S. aureus strains. The data set is described as follows: MIC, all S. aureus strains tested. The class given is cell-based. The following applies: Staphylococcus aureus, read-out: MIC for all S. aureus strains tested. The procedure, abridged: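 CLSI broth microdilution: 2-fold serial compound dilutions in cation-adjusted Mueller–Hinton broth, set up in triplicate. Inoculum 5 × 10^5 CFU/mL.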

The mark [5] stands for this setting: 10 mg/kg, fast PK AUC0–last, mice, single iv dose 10 mg/kg.
The mark [6] stands for this setting: 20 mg/kg subcutaneously every 8 h.

Like-named read-outs stand apart in the source and are kept apart here.

By clearance is commonly meant the rate of elimination divided by the concentration. Usually AUC(0-t) stands for exposure summed from dosing to a finite time, without extrapolation to infinity. A lower AUC(0-t) goes with low exposure. `CC(=O)Nc1cccc(-n2c(/C=C/c3ccc(F)cc3)nc3ccccc3c2=O)c1` [Compound 42, (E)-3-(3-Acetamidophenyl)-2-(4-fluorostyryl)quinazolin-4(3H)-one] displayed a clearance in “Fast PK studies” (10 mg/kg) of 88 mL/min/kg. In the data set “Fast PK studies” (setting [5]), this compound showed an AUC(0-t) of 4730 ng·h/mL.

Turning to `N#Cc1ccc(/C=C/c2nc3ccccc3c(=O)n2-c2cccc(C(=O)O)c2)cc1` [Compound 2, (E)-3-(3-Carboxyphenyl)-2-(4-cyanostyryl)quinazolin-4(3H)-one], in the data set on red blood cells [1], the hemolysis was under 1%. Also, in the data set on B. cereus ATCC 13061, the “MIC B. cereus ATCC 13061” value was over 128 µg/mL. Further, the “MIC B. licheniformis ATCC 12759” value in [2] was over 128 µg/mL. In addition, in the data set on S. pyogenes ATCC 49399, the “MIC S. pyogenes ATCC 49399” value was over 128 µg/mL. Besides, the “lowering of the bacterial load compared to the negative control” value (shortened to “lowering … compared to the negative control”) in the data set with MRSA NRS70 (setting [6]) is listed as “not able to achieve statistically significant efficacy”. In addition, the “MIC E. faecalis ATCC 29212” value with E. faecalis ATCC 29212 is over 128 µg/mL. In [3] (20 mg/kg sc every 8 h), the levels in plasma was 1130 ± 1070 ng/mL and the “levels in the thighs (uninfected)” value amounted to 24 ± 23 ng/mL. In the data set with S. oralis ATCC 9811, the “MIC S. oralis ATCC 9811” value is over 128 µg/mL. Further, the “MIC E. faecalis 99” value in the data set with E. faecalis 99 was over 128 µg/mL. For the same compound, in the data set with S. aureus, the “fold difference between MIC and MBC” value is reported as over 4 fold.

`N#Cc1ccc(/C=C/c2nc3ccccc3c(=O)n2-c2cccc(C(=O)NCCO)c2)cc1` [Compound 57, (E)-3-(3-(2-Hydroxyethyl)carbomylphenyl)-2-(4-cyanostyryl)quinazolin-4(3H)-one] had a clearance at 8 h in “Fast PK studies” (10 mg/kg) of 29 mL/min/kg.

`CS(=O)(=O)Nc1cccc(-n2c(/C=C/c3ccc(F)cc3)nc3ccccc3c2=O)c1` [Compound 43, (E)-3-(3-Methylsulfonamidophenyl)-2-(4-fluorostyryl)-quinazolin-4(3H)-one] showed a clearance in “Fast PK studies” (10 mg/kg) of 28 mL/min/kg. The compound also gave an AUC(0-t) in “Fast PK studies” (setting [5]) of 13700 ng·h/mL.

`CC(=O)NC[C@H]1CN(c2ccc(N3CCOCC3)c(F)c2)C(=O)O1` [linezolid, reference compound]: the “lowering … compared to the negative control” value in the data set with MRSA NRS70 (10 mg/kg subcutaneously every 8 h) is “statistically significant lowering of the bacterial load”. For the same compound, in [3] (10 mg/kg sc every 8 h), the levels in plasma entry is given as “not quantifiable” and the “levels in the thighs (uninfected)” value was “not quantifiable”.

On to `N#Cc1ccc(/C=C/c2nc3ccccc3c(=O)n2-c2cccc(N)c2)cc1` [Compound 50, (E)-3-(3-Aminophenyl)-2-(4-cyanostyryl)quinazolin-4(3H)-one], for which, in “Fast PK studies” (10 mg/kg), the clearance at 8 h amounted to 25 mL/min/kg. Also, the hemolysis entry in the data set with red blood cells [4] is “some hemolysis”.

Consider `O=c1c2ccccc2nc(/C=C/c2ccc(F)cc2)n1-c1cccc(O)c1` [Compound 5, (E)-3-(3-Hydroxyphenyl)-2-(4-fluorostyryl)quinazolin-4(3H)-one], for which, in the data set “Fast PK studies” (5 mg/kg), the clearance was 11 mL/min/kg and the clearance at 8 h turned out to be 10.7 mL/min/kg. In the data set with red blood cells [4], the hemolysis result is reported as “no significant hemolytic activity”.

`CC(=O)Nc1cccc(-n2c(/C=C/c3ccc(C#N)cc3)nc3ccccc3c2=O)c1` [Compound 52, (E)-3-(3-Acetamidophenyl)-2-(4-cyanostyryl)quinazolin-4(3H)-one] displayed a clearance at 8 h in “Fast PK studies” (5 mg/kg) of 131 mL/min/kg.

The compound `CC(=O)NCc1cccc(-n2c(/C=C/c3ccc(C#N)cc3)nc3ccccc3c2=O)c1` [Compound 53, (E)-3-(3-(Acetamidomethyl)phenyl)-2-(4-cyanostyryl)-quinazolin-4(3H)-one] showed a clearance at 8 h in the data set “Fast PK studies” (10 mg/kg) of 35 mL/min/kg.

As for `N#Cc1ccc(/C=C/c2nc3ccccc3c(=O)n2-c2cccc(O)c2)cc1` [Compound 15, (E)-3-(3-Hydroxyphenyl)-2-(4-cyanostyryl)quinazolin-4(3H)-one], in the data set “Fast PK studies” (5 mg/kg), the AUC(0-t) is 450 ng·h/mL and the clearance at 8 h came to 186 mL/min/kg.

In general, MIC refers to the lowest concentration found to suppress growth. For `C#Cc1ccc(/C=C/c2nc3ccccc3c(=O)n2-c2cccc(C(=O)O)c2)cc1` [Compound 27, (E)-3-(3-Carboxyphenyl)-2-(4-ethynylstyryl)quinazolin-4(3H)-one], the “lowering … compared to the negative control” value in the data set on MRSA NRS70 (setting [6]) is listed as “statistically significant lowering of the bacterial load”. In “Fast PK studies” (10 mg/kg), this compound gave a clearance of 6.4 mL/min/kg. For the same compound, in data set [3] (20 mg/kg sc every 8 h), the levels in plasma is 2430 ± 1640 ng/mL and the “levels in the thighs (uninfected)” value turned out to be 220 ± 170 ng/mL. Also, in data set [3] (24 h after infection, 20 mg/kg sc every 8 h), the “levels in thighs, fold higher than compound 2” value stood at 9 fold. Besides, in the data set “Full PK study” (ICR, mouse, plasma, iv), the AUC(0-t) is 25700 ng·h/mL and the clearance is 6.4 mL/min/kg. The “volume of distribution (Vd), fold higher than compound 2” value in the data set “Full PK study” (mice, iv) is listed as 10 fold. The “Cmax after po administration, fold higher than compound 2” value in “Full PK study” (mice, po) is on record as 2 fold. Further, the “fold difference between MIC and MBC” value in the data set on S. aureus is reported as over 4 fold. In addition, the MIC with S. aureus strains was at most 0.5 µg/mL.

`CS(=O)(=O)Nc1cccc(-n2c(/C=C/c3ccc(C#N)cc3)nc3ccccc3c2=O)c1` [Compound 54, (E)-3-(3-Methylsulfonamidophenyl)-2-(4-cyanostyryl)-quinazolin-4(3H)-one] registered a clearance at 8 h in “Fast PK studies” (5 mg/kg) of 162 mL/min/kg.

`O=C(O)c1cccc(-n2c(/C=C/c3ccc(F)cc3)nc3ccccc3c2=O)c1` [Compound 30, (E)-3-(3-Carboxyphenyl)-2-(4-fluorostyryl)quinazolin-4(3H)-one] had a clearance at 8 h in the data set “Fast PK studies” (20 mg/kg) of 7.8 mL/min/kg.
